Calls of active or inactive are those of the source. No cut-off for these calls is given here.
Experiments:
[1] = tested on: BV-2; assay: Cytotoxicity against mouse BV2 cells assessed as reduction in cell viability at 1 to 100 uM after 24 hrs by MTT assay; type: cell-based; conditions: bv-2, 24 h
In short: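 BV2 cells after 24 h treatment; supernatant removed, MTT 0.25 mg/mL added for 4 h at 37 °C, formazan dissolved in DMSO, absorbance read at 490 nm.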

[2] = tested on: BV-2; assay: Antineuroinflammatory activity in mouse BV2 cells assessed as inhibition of LPS-induced nitric oxide production at 100 uM after 24 hrs by griess assay; type: functional, cell-based
In short: (§1)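 BV2 microglia plated at 5 × 10^4 cells/well, exposed to compound (1, 3, 10, 30, 100 μM) together with LPS 100 ng/mL for 24 h. Nitrite in medium quantified by Griess reagent (1% sulfanilamide; 0.1% naphthylethylenediamine dihydrochloride, 2% phosphoric acid), 15 min at room temperature, absorbance 540 nm. Mean ± SE of three independent experiments.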

[3] = tested on: BV-2; assay: Antineuroinflammatory activity in mouse BV2 cells assessed as inhibition of LPS-induced nitric oxide production after 24 hrs by griess assay; type: functional, cell-based; conditions: BV-2, 24 h; in short: as §1

IC50 [3] [µM] | Compound | Activity [1] | inhibition [2]
– | CC(C)=CCC1(CC=C(C)C)C(=O)C(O)=C(O)C1=O [HULUPINIC ACID] | Non-Toxic | –
– | CC(C)=CCc1c(O)c2c(c(C(=O)CC(C)C)c1O)O[C@H](C(C)(C)O)C2 | Non-Toxic | –
– | CC(C)=CCC1=C2O[C@H](C(C)(C)O)C[C@@]2(O)C(=O)C(C(=O)CC(C)C)=C1O | Non-Toxic | –
– | CC(C)=CC[C@@]1(O)C(=O)C(C(=O)C(C)C)=C(O)C2=C1O[C@H](C(C)(C)O)C2 | Non-Toxic | –
– | CC(C)=CC[C@@]1(O)C(=O)C(C(=O)CC(C)C)=C(O)C2=C1OC(C)(C)[C@@H](O)C2 | Non-Toxic | –
– | CC(C)=CC[C@@]1(O)C(=O)C(C(=O)C(C)C)=C(O)C2=C1OC(C)(C)[C@@H](O)C2 | Non-Toxic | Active
57.7 | COc1ccc(/C=C/C(=O)c2c(O)cc(OC)c(CC=C(C)C)c2O)cc1 | Non-Toxic | –
– | CC(C)=CCc1c(O)c2c(c(C(=O)CC(C)C)c1O)O[C@@H](C(C)(C)O)C2 | Non-Toxic | –
7.92 | COc1cc(O)c(CC=C(C)C)c(O)c1C(=O)/C=C/c1ccc(O)cc1 [XANTHOHUMOL] | Non-Toxic | –
– | CC(C)=CC[C@@]1(O)C(=O)C(C(=O)CC(C)C)=C(O)C2=C1OC(C)(C)[C@H](O)C2 | Non-Toxic | –
– | CC(C)=CC[C@@]1(O)C(=O)C(C(=O)CC(C)C)=C(O)C2=C1O[C@@H](C(C)(C)O)C2 | Non-Toxic | –
21.4 | CC(C)=CCc1c(O)cc(O)c2c(=O)cc(C(C)C)oc12 | Non-Toxic | –
– | CC(C)(O)[C@H]1C[C@@](C(=O)O)([C@H]2CC(=O)OC2(C)C)C(=O)O1 | Non-Toxic | –
– | CC1(C)C[C@@H](O)[C@@]23CC[C@H](O)[C@@](C)(CC[C@H]12)C3 | Non-Toxic | –
– | CC(C)=CC[C@@]1(O)C(=O)C(C(=O)CC(C)C)=C(O)C2=C1O[C@H](C(C)(C)O)C2 | Non-Toxic | –
19.5 | COc1cc(O)c(CC=C(C)C)c2c1C(=O)C[C@@H](c1ccc(O)cc1)O2 | Non-Toxic | –
